Holding throughout (type): functional
For one assay, the system named is Proteus mirabilis. Put plainly: In vitro minimum inhibitory concentration (MIC) against Proteus mirabilis 1. Summed up: (§1)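 Agar dilution on heart infusion agar; the MIC is read as the lowest concentration that inhibits growth of the strain.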
In the next assay the test system is Serratia marcescens. The experiment in a line: In vitro minimum inhibitory concentration (MIC) against Serratia marcescens. Summed up: as §1
The test system of a further assay is Klebsiella pneumoniae. The experiment in a line: In vitro minimum inhibitory concentration (MIC) against Klebsiella pneumonia 12. The procedure, abridged:
as §1

The subject of the next assay is Escherichia coli. The experiment in a line: In vitro minimum inhibitory concentration (MIC) against NIHJ JC-2 strain of Escherichia coli. The procedure, abridged: as §1
A further assay has as its system Pseudomonas aeruginosa. Put plainly: In vitro minimum inhibitory concentration (MIC) against NCTC 10490 strain of Pseudomonas aeruginosa. The procedure, abridged:
as §1

The subject of another assay is Staphylococcus aureus. Put plainly: In vitro minimum inhibitory concentration (MIC) against 209P JC-1 strain of Staphylococcus aureus. Summed up:
as §1

The test system of a further assay is Bacillus subtilis. Put plainly: In vitro minimum inhibitory concentration (MIC) against ATCC 6633 strain of Bacillus subtilis. Summed up:
as §1

Values after ≈ are worked out from the molar mass of the structure shown.

The term MIC denotes the least concentration at which growth counts as inhibited. A higher MIC goes with a less susceptible organism. Take `CO/N=C(/C(=O)N[C@@H]1C(=O)N2C(C(=O)O)=CCO[C@H]12)c1csc(N)n1`: the MIC in the assay on Proteus mirabilis stood at 3.13 µg/mL (≈ 8.52 µM); against Serratia marcescens, 100 µg/mL (≈ 272 µM); against Klebsiella pneumoniae, 1.56 µg/mL (≈ 4.25 µM); against Escherichia coli it was 6.25 µg/mL (≈ 17 µM); against Pseudomonas aeruginosa, 800 µg/mL (≈ 2180 µM); with Staphylococcus aureus, 12.5 µg/mL (≈ 34 µM). This compound also gave an MIC in the assay with Bacillus subtilis of 100 µg/mL (≈ 272 µM).
In the case of `CC(C)O/N=C(\C(=O)N[C@@H]1C(=O)N2C(C(=O)O)=CCO[C@H]12)c1csc(N)n1`, the MIC with Proteus mirabilis is 0.2 µg/mL (≈ 0.506 µM); in the assay on Serratia marcescens it was 25 µg/mL (≈ 63.2 µM); in the assay on Klebsiella pneumoniae, 0.78 µg/mL (≈ 1.97 µM); against Escherichia coli, 0.78 µg/mL (≈ 1.97 µM); in the assay with Pseudomonas aeruginosa, 12.5 µg/mL (≈ 31.6 µM); in the assay with Staphylococcus aureus it was 12.5 µg/mL (≈ 31.6 µM). Further, the minimum inhibitory concentration (MIC) against Bacillus subtilis was found to be 50 µg/mL (≈ 126 µM).
With `CO/N=C(\C(=O)N[C@@H]1C(=O)N2C(C(=O)O)=CCS[C@H]12)c1csc(N)n1` [CEFTIZOXIME], the minimum inhibitory concentration (MIC) came to 0.025 µg/mL (≈ 0.0652 µM) in the assay with Proteus mirabilis; 50 µg/mL (≈ 130 µM) in the assay with Serratia marcescens; 0.05 µg/mL (≈ 0.13 µM) with Klebsiella pneumoniae; 0.05 µg/mL (≈ 0.13 µM) with Escherichia coli; 25 µg/mL (≈ 65.2 µM) against Pseudomonas aeruginosa; 6.25 µg/mL (≈ 16.3 µM) with Staphylococcus aureus. It took 25 µg/mL (≈ 65.2 µM) to inhibit growth against Bacillus subtilis (MIC).
Regarding `CO/N=C(\C(=O)N[C@@H]1C(=O)N2C(C(=O)O)=CCO[C@H]12)c1csc(N)n1`, the minimum inhibitory concentration (MIC) was determined as 0.2 µg/mL (≈ 0.544 µM) in the assay with Proteus mirabilis; 100 µg/mL (≈ 272 µM) with Serratia marcescens; 0.78 µg/mL (≈ 2.12 µM) with Klebsiella pneumoniae; 0.2 µg/mL (≈ 0.544 µM) in the assay on Escherichia coli; 800 µg/mL (≈ 2180 µM) against Pseudomonas aeruginosa; 25 µg/mL (≈ 68.1 µM) against Staphylococcus aureus. Moreover, 100 µg/mL (≈ 272 µM) was the least that counted as inhibitory in the assay on Bacillus subtilis (MIC).
Turning to `CCO/N=C(\C(=O)N[C@@H]1C(=O)N2C(C(=O)O)=CCO[C@H]12)c1csc(N)n1`, the MIC came to 0.05 µg/mL (≈ 0.131 µM) against Proteus mirabilis; 12.5 µg/mL (≈ 32.8 µM) against Serratia marcescens; 0.1 µg/mL (≈ 0.262 µM) against Klebsiella pneumoniae; 0.1 µg/mL (≈ 0.262 µM) with Escherichia coli; 3.13 µg/mL (≈ 8.21 µM) with Pseudomonas aeruginosa; 6.25 µg/mL (≈ 16.4 µM) against Staphylococcus aureus. In addition, the MIC in the assay with Bacillus subtilis was found to be 50 µg/mL (≈ 131 µM).
With `CCCCO/N=C(\C(=O)N[C@@H]1C(=O)N2C(C(=O)O)=CCO[C@H]12)c1csc(N)n1`, the minimum inhibitory concentration (MIC) with Proteus mirabilis worked out at 0.78 µg/mL (≈ 1.91 µM); in the assay on Serratia marcescens, 100 µg/mL (≈ 244 µM); in the assay on Klebsiella pneumoniae, 3.13 µg/mL (≈ 7.64 µM); in the assay with Escherichia coli, 0.78 µg/mL (≈ 1.91 µM); in the assay on Pseudomonas aeruginosa, 12.5 µg/mL (≈ 30.5 µM); against Staphylococcus aureus, 12.5 µg/mL (≈ 30.5 µM). Also, in the assay with Bacillus subtilis, inhibition of growth (MIC) required 50 µg/mL (≈ 122 µM).
As to `C=CCO/N=C(\C(=O)N[C@@H]1C(=O)N2C(C(=O)O)=CCO[C@H]12)c1csc(N)n1`, the minimum inhibitory concentration (MIC) with Proteus mirabilis came out at 0.1 µg/mL (≈ 0.254 µM); against Serratia marcescens, 100 µg/mL (≈ 254 µM); in the assay with Klebsiella pneumoniae, 1.56 µg/mL (≈ 3.97 µM); in the assay on Escherichia coli, 3.13 µg/mL (≈ 7.96 µM); in the assay on Pseudomonas aeruginosa it was 50 µg/mL (≈ 127 µM); in the assay on Staphylococcus aureus it was 6.25 µg/mL (≈ 15.9 µM). Besides, in the assay with Bacillus subtilis, the minimum inhibitory concentration (MIC) turned out to be 100 µg/mL (≈ 254 µM).
Regarding `CO/N=C(\C(=O)N[C@@H]1C(=O)N2C(C(=O)O)=CCO[C@H]12)c1ccco1`, the minimum inhibitory concentration (MIC) against Proteus mirabilis turned out to be 0.78 µg/mL (≈ 2.33 µM); with Serratia marcescens, 100 µg/mL (≈ 298 µM); with Klebsiella pneumoniae, 1.56 µg/mL (≈ 4.65 µM); against Escherichia coli it was 6.25 µg/mL (≈ 18.6 µM); in the assay on Pseudomonas aeruginosa, 800 µg/mL (≈ 2390 µM); against Staphylococcus aureus, 12.5 µg/mL (≈ 37.3 µM). For the same compound, in the assay on Bacillus subtilis, the MIC was 50 µg/mL (≈ 149 µM).
For `C#CCO/N=C(\C(=O)N[C@@H]1C(=O)N2C(C(=O)O)=CCO[C@H]12)c1csc(N)n1`, the MIC worked out at 0.1 µg/mL (≈ 0.256 µM) with Proteus mirabilis; 100 µg/mL (≈ 256 µM) against Serratia marcescens; 0.2 µg/mL (≈ 0.511 µM) against Klebsiella pneumoniae; 1.56 µg/mL (≈ 3.99 µM) in the assay on Escherichia coli; 400 µg/mL (≈ 1020 µM) in the assay on Pseudomonas aeruginosa; 12.5 µg/mL (≈ 31.9 µM) in the assay with Staphylococcus aureus. This compound displayed an MIC against Bacillus subtilis of 25 µg/mL (≈ 63.9 µM).
Turning to `CO/N=C(\C(=O)N[C@@H]1C(=O)N2C(C(=O)O)=CCO[C@H]12)c1ccccc1`, the minimum inhibitory concentration (MIC) came to 6.25 µg/mL (≈ 18.1 µM) with Proteus mirabilis; 100 µg/mL (≈ 290 µM) against Serratia marcescens; 12.5 µg/mL (≈ 36.2 µM) against Klebsiella pneumoniae; 25 µg/mL (≈ 72.4 µM) in the assay with Escherichia coli; 800 µg/mL (≈ 2320 µM) in the assay on Pseudomonas aeruginosa; 1.56 µg/mL (≈ 4.52 µM) against Staphylococcus aureus. Besides, it took 25 µg/mL (≈ 72.4 µM) to inhibit growth in the assay with Bacillus subtilis (MIC).
